{"source": "ChEMBL document CHEMBL1255289", "about": "“In vitro antifungal activities of isavuconazole (BAL4815), voriconazole, and fluconazole against 1,007 isolates of zygomycete, Candida, Aspergillus, Fusarium, and Scedosporium species” (2008)", "format_in_all_cases": "functional", "key": {"[1]": {"tested_on": "Mucor", "experiment": "Antifungal activity against Mucor isolates assessed as lowest compound concentration that produced complete inhibition of microbial growth after 24 hrs by CLSI M38-A procedure based assay", "procedure,_shortened": "(§1)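 Zygomycete isolates subcultured on potato dextrose or Sabouraud agar, then tested by CLSI M38-A broth microdilution. Drugs were serially diluted in plates at final 0.015–16 µg/ml and incubated at 35°C. Plates were read by eye at 24 h. MIC-0 was the lowest concentration giving complete growth inhibition.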"}, "[2]": {"tested_on": "Mucor", "experiment": "Antifungal activity against Mucor isolates assessed as lowest compound concentration that produced slight growth or approximately 25% of that of growth control after 24 hrs by CLSI M38-A procedure based assay", "procedure,_shortened": "(§2)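 Clinical isolates were kept at –70°C as spore suspensions in sterile water and subcultured on potato dextrose or Sabouraud agar before testing. Broth microdilution used DMSO stocks in trays stored at –70°C, with final drug 0.015–16 µg/ml.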"}, "[3]": {"tested_on": "Rhizopus", "experiment": "Antifungal activity against Rhizopus isolates assessed as lowest compound concentration that produced slight growth or approximately 25% of that of growth control after 24 hrs by CLSI M38-A procedure based assay", "procedure,_shortened": "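Rhizopus isolates tested by CLSI M38-A broth microdilution at final 0.015–16 µg/ml, 35°C, read by eye at 24 h.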"}, "[4]": {"tested_on": "Absidia", "experiment": "Antifungal activity against Absidia isolates assessed as lowest compound concentration that produced slight growth or approximately 25% of that of growth control after 24 hrs by CLSI M38-A procedure based assay", "procedure,_shortened": "as §2"}, "[5]": {"tested_on": "Cunninghamella", "experiment": "Antifungal activity against Cunninghamella isolates assessed as lowest compound concentration that produced complete inhibition of microbial growth after 24 hrs by CLSI M38-A procedure based assay", "procedure,_shortened": "as §1"}, "[6]": {"tested_on": "Cunninghamella", "experiment": "Antifungal activity against Cunninghamella isolates assessed as lowest compound concentration that produced slight growth or approximately 25% of that of growth control after 24 hrs by CLSI M38-A procedure based assay", "procedure,_shortened": "as §2"}, "[7]": {"tested_on": "Syncephalastrum", "experiment": "Antifungal activity against Syncephalastrum isolates assessed as lowest compound concentration that produced complete inhibition of microbial growth after 24 hrs by CLSI M38-A procedure based assay", "procedure,_shortened": "as §1"}, "[8]": {"tested_on": "Scedosporium apiospermum", "experiment": "Antifungal activity against Scedosporium apiospermum isolates assessed as lowest compound concentration that produced complete inhibition of microbial growth after 24 hrs by CLSI M38-A procedure based assay"}, "[9]": {"tested_on": "Scedosporium apiospermum", "experiment": "Antifungal activity against Scedosporium apiospermum isolates assessed as lowest compound concentration that produced slight growth or approximately 25% of that of growth control after 24 hrs by CLSI M38-A procedure based assay"}, "[10]": {"tested_on": "Lomentospora prolificans", "experiment": "Antifungal activity against Scedosporium prolificans isolates assessed as lowest compound concentration that produced complete inhibition of microbial growth after 24 hrs by CLSI M38-A procedure based assay"}, "[11]": {"tested_on": "Candida", "experiment": "Antifungal activity against Candida sp. isolates after 48 hrs by CLSI M27-A2 procedure based assay", "procedure,_shortened": "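Candida isolates were stored at –70°C as yeast suspensions and subcultured on potato dextrose or Sabouraud agar before use. Broth microdilution used DMSO drug stocks, with final well concentrations of 0.015–16 or 0.125–128 µg/ml depending on the azole. Plates were incubated at 35°C and read macroscopically at 48 h. MIC-2 was the lowest concentration giving a prominent turbidity decrease (~50% growth inhibition).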"}, "[12]": {"tested_on": "Aspergillus flavus", "experiment": "Antifungal activity against Aspergillus flavus isolates by Etest", "procedure,_shortened": "(§3)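 Etest on RPMI agar with 2% glucose, swab-inoculated with the microdilution spore or yeast suspension taken before its 50-fold dilution. Plates were incubated at 35°C and read at 48 h. The MIC was the ellipse–scale intercept, raised to the next twofold dilution step.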"}, "[13]": {"tested_on": "Mucor", "experiment": "Antifungal activity against Mucor isolates by Etest", "procedure,_shortened": "(§4)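 Etest. The spore inoculum used for microdilution, taken before the 50-fold dilution, was swabbed onto RPMI agar with 2% glucose, strips applied, and plates held at 35°C and read at 24 h. The MIC was where the inhibition ellipse met the strip scale, rounded up to the next twofold dilution.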"}, "[14]": {"tested_on": "Absidia", "experiment": "Antifungal activity against Absidia isolates by Etest", "procedure,_shortened": "as §4"}, "[15]": {"tested_on": "Lomentospora prolificans", "experiment": "Antifungal activity against Scedosporium prolificans isolates by Etest", "procedure,_shortened": "as §3"}, "[16]": {"tested_on": "Candida parapsilosis", "experiment": "Antifungal activity against Candida parapsilosis isolates by Etest", "details": "Lodderomyces parapsilosis", "procedure,_shortened": "as §3"}, "[17]": {"tested_on": "Candida", "experiment": "Antifungal activity against Candida sp. isolates by Etest", "procedure,_shortened": "as §3"}, "[18]": {"tested_on": "Fusarium", "experiment": "Antifungal activity against Fusarium sp. isolates by Etest", "procedure,_shortened": "as §3"}, "[19]": {"tested_on": "Fusarium", "experiment": "Antifungal activity against Fusarium sp. isolates assessed as lowest compound concentration that produced slight growth or approximately 25% of that of growth control after 24 hrs by CLSI M38-A procedure based assay"}}}
{"smiles": "C[C@@H](c1nc(-c2ccc(C#N)cc2)cs1)[C@](O)(Cn1cncn1)c1cc(F)ccc1F", "note": "[ISAVUCONAZOLE]", "values": [{"measurement": "MFC50", "setting": "[1]", "result": 8, "unit": "µg/mL"}, {"measurement": "MFC90", "setting": "[1]", "result": ">16", "unit": "µg/mL"}, {"measurement": "MFC", "setting": "[1]; Mucor, 24 h", "result": 2, "unit": "µg/mL"}, {"measurement": "MIC50", "setting": "[1]; Mucor, 24 h", "result": 2, "unit": "µg/mL"}, {"measurement": "MIC90", "setting": "[1]; Mucor, 24 h", "result": 16, "unit": "µg/mL"}, {"measurement": "MIC50", "setting": "[2]", "result": 1, "unit": "µg/mL"}, {"measurement": "MIC90", "setting": "[2]", "result": 8, "unit": "µg/mL"}, {"measurement": "MIC", "setting": "[3]", "result": 0.5, "unit": "µg/mL"}, {"measurement": "MIC50", "setting": "[3]", "result": 0.5, "unit": "µg/mL"}, {"measurement": "MIC90", "setting": "[3]", "result": 4, "unit": "µg/mL"}, {"measurement": "MIC", "setting": "[4]", "result": 0.5, "unit": "µg/mL"}, {"measurement": "MFC", "setting": "[5]", "result": 16, "unit": "µg/mL"}, {"measurement": "MIC", "setting": "[5]", "result": 2, "unit": "µg/mL"}, {"measurement": "MIC", "setting": "[6]", "result": 0.5, "unit": "µg/mL"}, {"measurement": "MFC", "setting": "[7]", "result": 1, "unit": "µg/mL"}, {"measurement": "MIC", "setting": "[7]", "result": 0.25, "unit": "µg/mL"}, {"measurement": "MFC50", "setting": "[8]", "result": 8, "unit": "µg/mL"}, {"measurement": "MFC90", "setting": "[8]", "result": ">16", "unit": "µg/mL"}, {"measurement": "MFC", "setting": "[8]; Scedosporium apiospermum, 24 h", "result": 2, "unit": "µg/mL"}, {"measurement": "MIC50", "setting": "[8]; Scedosporium apiospermum, 24 h", "result": 4, "unit": "µg/mL"}, {"measurement": "MIC90", "setting": "[8]; Scedosporium apiospermum, 24 h", "result": 4, "unit": "µg/mL"}, {"measurement": "MIC50", "setting": "[9]", "result": 1, "unit": "µg/mL"}, {"measurement": "MIC90", "setting": "[9]", "result": 2, "unit": "µg/mL"}, {"measurement": "MFC50", "setting": "[10]", "result": ">16", "unit": "µg/mL"}, {"measurement": "MFC90", "setting": "[10]", "result": ">16", "unit": "µg/mL"}, {"measurement": "MFC", "setting": "[10]; Lomentospora prolificans, 24 h", "result": "> 16", "unit": "µg/mL"}, {"measurement": "MIC", "setting": "[10]; Lomentospora prolificans, 24 h", "result": "> 16", "unit": "µg/mL"}, {"measurement": "MFC", "setting": "[11]", "result": 0.003, "unit": "µg/mL"}, {"measurement": "MIC", "setting": "[11]", "result": "> 0.015", "unit": "µg/mL"}, {"measurement": "MIC", "setting": "[12]", "result": 0.016, "unit": "µg/mL"}, {"measurement": "MIC50", "setting": "[12]", "result": 0.38, "unit": "µg/mL"}, {"measurement": "MIC90", "setting": "[12]", "result": 0.5, "unit": "µg/mL"}, {"measurement": "MIC", "setting": "[13]", "result": 0.19, "unit": "µg/mL"}, {"measurement": "MIC50", "setting": "[13]", "result": 2, "unit": "µg/mL"}, {"measurement": "MIC90", "setting": "[13]", "result": "> 32", "unit": "µg/mL"}, {"measurement": "MIC", "setting": "[14]", "result": 0.25, "unit": "µg/mL"}, {"measurement": "MIC50", "setting": "[15]", "result": "> 32", "unit": "µg/mL"}, {"measurement": "MIC90", "setting": "[15]", "result": "> 32", "unit": "µg/mL"}, {"measurement": "MIC50", "setting": "[16]", "result": 0.004, "unit": "µg/mL"}, {"measurement": "MIC90", "setting": "[16]", "result": 0.023, "unit": "µg/mL"}, {"measurement": "MIC", "setting": "[17]", "result": 0.004, "unit": "µg/mL"}, {"measurement": "MIC", "setting": "[18]", "result": 0.38, "unit": "µg/mL"}, {"measurement": "MIC50", "setting": "[18]", "result": "> 32", "unit": "µg/mL"}, {"measurement": "MIC90", "setting": "[18]", "result": "> 32", "unit": "µg/mL"}, {"measurement": "MIC50", "setting": "[19]", "result": 16, "unit": "µg/mL"}, {"measurement": "MIC90", "setting": "[19]", "result": "> 16", "unit": "µg/mL"}]}
